Assay [1] has as its system MCF7. Kind of assay: Antiproliferative activity against human MCF7 cells after 5 days by microplate assay. The format is functional, cell-based. To be noted: MCF7, 120 h. Summed up:
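MCF-7 cells in EMEM with sodium pyruvate, gentamycin, NaHCO3, phenol red, 10% FCS; grown 2–3 days in 96-well plates, then medium with compound (0.1% DMF in controls) for 5 days. Glutaric dialdehyde fixation, 0.02% crystal violet staining, 70% EtOH extraction, OD 578 nm. Initial density from fixed wells. IC50; mean of two independent experiments, 16–24 replicates.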

The subject of assay [2] is MDA-MB-231. Kind of assay: Antiproliferative activity against human MDA-MB-231 cells after 4 days by microplate assay. It is filed as functional, cell-based. To be noted: MDA-MB-231, 96 h. In a few lines: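 Cells grown 2–3 days in 96-well plates (37 °C, 5% CO2), medium then replaced with compound-containing medium (controls 0.1% DMF), about 4 days' exposure. Fixed with 1% glutaric dialdehyde, stained with 0.02% crystal violet for 25 min, dye extracted with 70% EtOH, OD read at 578 nm; initial density from fixed wells. IC50 from 16–24 replicates per experiment.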

Assay [3] is filed under the species Bos taurus. The assay is described as follows: Inhibition of temperature-induced tubulin polymerization of calf brain at 40 uM. On the set-up: scale not given: the % may be the effect or the level left. In a few lines: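 Calf brain tubulin purified by temperature-dependent polymerization cycles, then depolymerized at 0 °C in PEMG buffer. Supernatant preincubated 15 min at 37 °C with compound (40 µM, DMSO), chilled, and GTP added. Polymerization started by shifting from 2 °C to 37 °C, followed by absorbance at 350 nm over 20 min. Reported relative to inhibitor-free controls (100%).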

Assay [4] relates to A-431. The assay is described as follows: Inhibition of cell growth in human A431 cells after 3 days by microplate assay. It is filed as functional, cell-based. The settings on record: A-431, 72 h. In a few lines: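 A-431 vulva carcinoma cells, crystal violet microplate protocol as for MDA-MB 231 but with 5% FCS; 3 days' exposure, 0.1% DMF controls. Fixation with glutaric dialdehyde, 0.02% crystal violet, 70% EtOH extraction, OD 578 nm. IC50, mean of four independent experiments with 16–24 replicates ± SD.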

A short description of assay [5]: Antitumor activity against MXT cells xenografted B2D2F1 mouse at 30 mg/kg, sc relative to control. It is filed as functional. The settings on record: route subcutaneous. Summed up: (§1)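 Hormone-resistant MXT tumor pieces (1 mm³) transplanted into 8- to 9-week-old female B2D2F1 mice, groups of 6–8, randomly assigned. Compound given subcutaneously three times per week for two weeks. Tumor area compared with untreated controls (T/C × 100). Body weight change taken between first and last treatment day.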

The subject of assay [6] is Mus musculus. Kind of assay: Effect on body weight in MXT cells xenografted B2D2F1 mouse at 30 mg/kg, sc. The format is functional. To be noted: route subcutaneous. In a few lines: as §1
Assay [7] concerns Mus musculus. Kind of assay: Effect on body weight in MXT cells xenografted B2D2F1 mouse at 10 mg/kg, sc. It is filed as functional. To be noted: route subcutaneous. In a few lines:
as §1

A short description of assay [8]: Antitumor activity against MXT cells xenografted B2D2F1 mouse at 10 mg/kg, sc relative to control. It is filed as functional. To be noted: route subcutaneous. Summed up: as §1
Assay [9] deals with MDA-MB-231. Kind of assay: Cell cycle arrest in MDA-MB-231 cells by accumulation at G2/M phase at 0.01 uM after 24 hrs by flow cytometry. The format is functional, cell-based. To be noted: Homo sapiens. Summed up: (§2)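 Cells grown to 70–80% confluence in flasks and exposed 24 h to compound in DMF (0.1% final), one flask per concentration. Trypsinized, fixed in ice-cold 70% EtOH, DNA extraction buffer 5 min, propidium iodide staining ≥30 min at room temperature. Flow cytometry of 8,000–15,000 events; percentages of sub-G1, G1/G0, S, G2/M cells; representative of two experiments.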
(A flow cytometer gives signals particle by particle.)

Assay [10] has as its system MDA-MB-231. The assay is described as follows: Cell cycle arrest in MDA-MB-231 cells by accumulation at G2/M phase at 0.1 uM after 24 hrs by flow cytometry. It is filed as functional, cell-based. To be noted: Homo sapiens. In a few lines:
as §2

Assay [11] relates to HL-60 (Homo sapiens). The assay is described as follows: Inhibition of cell growth in human HL-60 cells after 48 hrs by MTT assay. To be noted: HL-60, 48 h. (In general: Tetrazolium assays rely on reduction of a dye to a coloured formazan, in cell work by metabolically active cells.)
Assay [12] relates to HL-60 (Homo sapiens). Kind of assay: Induction of apoptosis in human HL-60 cells assessed as increase in caspase 9 activation at 1 uM after 24 hrs.
For assay [13], the system named is HL-60 (Homo sapiens). The assay is described as follows: Induction of apoptosis in human HL-60 cells assessed as increase in caspase 3 activation at 1 uM after 24 hrs.
The subject of assay [14] is MDA-MB-231. The assay is described as follows: Cell cycle arrest in MDA-MB-231 cells by accumulation at G2/M phase at 1.0 uM after 24 hrs by flow cytometry. The format is functional, cell-based. The settings on record: Homo sapiens. Summed up:
as §2

The test system of assay [15] is MDA-MB-231. Kind of assay: Cell cycle arrest in MDA-MB-231 cells by accumulation at G2/M phase at 0.5 uM after 24 hrs by flow cytometry. The format is functional, cell-based. To be noted: Homo sapiens. In a few lines:
as §2

The source made the active and inactive calls. No cut-off for these calls is given here.

Take `COc1ccc(-c2[nH]c3ccc(C(C)C)cc3c2C=C(C#N)C#N)cc1`: the concentration for half-maximal inhibition (IC50) – broadly, the concentration that inhibits the measured activity by half – in assay [1] stood at 310 nM; in [2], 210 nM.
Take `COc1ccc(-c2[nH]c3ccc(OC)cc3c2C=O)cc1`: the Activity in [3] stood at 7%. The IC50 in assay [1] came out at 180 nM; in [4], 200 nM; in assay [2] it was 260 nM.
With `COc1ccc(-c2[nH]c3cc(F)ccc3c2C=C(C#N)C#N)cc1`, the Activity in assay [5] turned out to be 56%; in assay [6], 2.3%; in [7] it was 3.6%; in assay [8], 74%. In addition, the 50% inhibitory concentration (IC50) amounted to 220 nM in assay [1] and 280 nM in [2].
For `CC[C@]1(O)C[C@H]2CN(CCc3c([nH]c4ccccc34)[C@@](C(=O)OC)(c3cc4c(cc3OC)N(C=O)[C@H]3[C@@](O)(C(=O)OC)[C@H](OC(C)=O)[C@]5(CC)C=CCN6CC[C@]43[C@@H]65)C2)C1` [VINCRISTINE], the result in [9] and in [10] was Active. Moreover, in assay [2], the IC50 stood at 4.5 nM.
Consider `COc1ccc(-c2[nH]c3ccccc3c2C=O)cc1`, for which the Activity in [3] turned out to be 3%. Further, the figures for the IC50 in assay [1], in assay [4] and in [2] were 180 nM, 210 nM and 470 nM, respectively.
As for `COc1ccc(-c2[nH]c3ccc(F)cc3c2C=C(C#N)C#N)cc1`, the results for the concentration for half-maximal inhibition (IC50) in assay [1] and in [2] were 310 nM and 400 nM, respectively.
In the case of `CCCCCc1ccc2[nH]c(-c3ccc(C(F)(F)F)cc3)c(C=C(C#N)C#N)c2c1`, the IC50 was 100 nM in assay [1] and 78 nM in [2].
In the case of `CCCCc1ccc2[nH]c(-c3ccc(CC)cc3)c(C=C(C#N)C#N)c2c1`, the IC50 in [1] stood at 200 nM; in assay [2] it was 76 nM.
As to `COc1ccc(-c2[nH]c3ccccc3c2C=C(C#N)C#N)cc1`, the half-inhibitory concentration (IC50) in assay [1] came out at 770 nM; in assay [2] it was 720 nM.
Take `COc1cc([C@@H]2c3cc4c(cc3[C@@H](O[C@@H]3O[C@@H]5CO[C@@H](C)O[C@H]5[C@H](O)[C@H]3O)[C@H]3COC(=O)[C@H]23)OCO4)cc(OC)c1O` [ETOPOSIDE]: the IC50 in assay [11] turned out to be 315 nM.
In the case of `N#CC(C#N)=Cc1c(-c2ccccc2)[nH]c2ccccc12`, the IC50 was found to be 190 nM in assay [1] and 430 nM in [2].
Regarding `COc1ccc(-c2[nH]c3ccc(C)cc3c2C=C(C#N)C#N)cc1`, the IC50 in assay [1] came to 200 nM; in assay [2], 280 nM.
Turning to `CCCCCCc1ccc2[nH]c(-c3ccc(C(F)(F)F)cc3)c(C=C(C#N)C#N)c2c1`, the half-inhibitory concentration (IC50) is 68 nM in [1] and 150 nM in assay [2].
With `CCCCc1ccc2[nH]c(-c3ccc(OC)cc3)c(C=C(C#N)C#N)c2c1`, the concentration for half-maximal inhibition (IC50) in assay [1] is 13 nM; in [2], 26 nM.
Consider `COc1ccc(-c2[nH]c3ccc(OC)cc3c2C=C(C#N)C#N)cc1`, for which the half-maximal inhibitory concentration (IC50) in assay [1] was 340 nM; in [2] it was 590 nM.
For `CCCCCc1ccc2[nH]c(-c3ccc(OC)cc3)c(C=C(C#N)C#N)c2c1`, the outcome in [12] and in assay [13] was Active. Besides, the IC50 came to 76 nM in assay [1], 41 nM in assay [11] and 42 nM in assay [2].
For the compound `CCCc1ccc2[nH]c(-c3ccc(OC)cc3)c(C=C(C#N)C#N)c2c1`, the IC50 in [1] came to 190 nM; in assay [2] it was 83 nM.
With `COc1ccc2c(C=C(C#N)C#N)c(-c3ccc(C)cc3)[nH]c2c1`, the IC50 came out at 250 nM in assay [1] and 180 nM in assay [2].
Regarding `COc1ccc(-c2[nH]c3cc(F)ccc3c2C=O)cc1`, the Activity in [3] was determined as 8%. The values for the half-maximal inhibitory concentration (IC50) in assay [1], in assay [4] and in [2] were 43 nM, 180 nM and 47 nM, respectively.
For the compound `CCCCc1ccc2[nH]c(-c3ccc(C)cc3)c(C=C(C#N)C#N)c2c1`, the IC50 was determined as 100 nM in assay [1] and 65 nM in assay [2].
Consider `CCCCCCc1ccc2[nH]c(-c3ccc(OC)cc3)c(C=C(C#N)C#N)c2c1`, for which the IC50 in assay [1] came to 25 nM; in [2], 46 nM. The outcome in assay [14], in assay [10] and in assay [15] was Active.
In the case of `COc1ccc(-c2[nH]c3cc(Cl)c(C)cc3c2C=C(C#N)C#N)cc1`, the results for the half-inhibitory concentration (IC50) in assay [1] and in [2] were 200 nM and 75 nM, respectively.
In turn, `O=Cc1c(-c2ccccc2)[nH]c2ccccc12` [2-PHENYL-1H-INDOLE-3-CARBALDEHYDE] registered an Activity in assay [3] of 98%. Moreover, the values for the IC50 in assay [1], in assay [4] and in [2] were 650 nM, 760 nM and 420 nM, respectively.
Regarding `CCCCc1ccc2[nH]c(-c3ccc(C(F)(F)F)cc3)c(C=C(C#N)C#N)c2c1`, the result in [12] and in assay [13] was Active. Moreover, the IC50 in [1] is 150 nM; in assay [11] it was 70 nM; in assay [2], 56 nM.
On to `COc1ccc(-c2[nH]c3cc(OC)ccc3c2C=C(C#N)C#N)cc1`, for which the half-maximal inhibitory concentration (IC50) in assay [1] was 300 nM; in [2], 260 nM.

For the origin of these results see ChEMBL document CHEMBL1137541, “[(2-Phenylindol-3-yl)methylene]propanedinitriles inhibit the growth of breast cancer cells by cell cycle arrest in G(2)/M phase and apoptosis” (Bioorg Med Chem, 2007).
